# Active and inactive are the calls of the source. The calls are words filed in the database; no cut-off is given here.
# How the values were obtained:
# Bacillus cereus [1] = assay: Antimicrobial activity against Bacillus cereus MTCC 7350 assessed as diameter of inhibition zone at 80 uM after 24 hrs by Kirby -Baur disc diffusion method; type: functional; conditions: MTCC 7350, 24 h, read-out: DIZ
# Procedure, shortened: (§1)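 Kirby-Bauer disc diffusion was used. Acetone stocks (160 µM) were serially doubled down to 80, 40 and 20 µM. 4 µL of each went onto 5 mm sterile paper discs, which were dried 30 min at 50 °C. Inoculum was 1.5 × 10⁸ CFU/mL diluted to 3 × 10² CFU/mL, and 50 µL was spread on Mueller-Hinton agar. After 24 h at 37 °C the inhibition-zone diameter was measured. Ciprofloxacin served as positive control.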
# Curvularia lunata [2] = assay: Antifungal activity against Curvularia lunata MTCC 581 after 48 hrs; type: functional; conditions: MTCC 581, 48 h
# Salmonella typhi [3] = assay: Antimicrobial activity against Salmonella typhi ATCC 23564 assessed as diameter of inhibition zone at 80 uM after 24 hrs by Kirby -Baur disc diffusion method; type: functional, Salmonella enterica subsp. enterica serovar Typhi; conditions: Salmonella enterica, ATCC 23564, 24 h; read-out: DIZ
# Salmonella typhi [4] = assay: Antimicrobial activity against Salmonella typhi ATCC 23564 assessed as diameter of inhibition zone at 40 uM after 24 hrs by Kirby -Baur disc diffusion method; type: functional, Salmonella enterica subsp. enterica serovar Typhi; conditions: Salmonella enterica, ATCC 23564, 24 h; read-out: DIZ
# Staphylococcus aureus [5] = assay: Antimicrobial activity against Staphylococcus aureus ATCC 11632 assessed as diameter of inhibition zone at 40 uM after 24 hrs by Kirby -Baur disc diffusion method; type: functional; conditions: ATCC 11632, 24 h, read-out: DIZ; procedure, shortened: as §1
# Trichoderma viride [6] = assay: Antifungal activity against Trichoderma viride MTCC 1107 after 48 hrs; type: functional; conditions: MTCC 1107, 48 h
# Bacillus cereus [7] = assay: Antimicrobial activity against Bacillus cereus MTCC 7350 after 24 hrs by broth micro serial dilution method; type: functional; conditions: MTCC 7350, 24 h
# Procedure, shortened: (§2)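 This was broth microdilution in autoclaved Mueller-Hinton broth. 150 µL of compound per well was serially diluted […], and 50 µL of test organism was added. Plates were incubated 24 h at 37 °C and optical density was read.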
# Aspergillus niger [8] = assay: Antifungal activity against Aspergillus niger MTCC 1108 after 48 hrs; type: functional; conditions: MTCC 1108, 48 h
# Mus musculus = assay: Antiinflammatory activity in mouse assessed as inhibition of carrageenan-induced increase in paw volume at 200 mg/kg administered 1 hr prior to carrageenan challenge measured after 3 hrs relative to control; type: functional
# Procedure, shortened: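 Mice were fasted 2 h and placed in groups of five. Controls received saline i.p. Phenylbutazone was given at 100 mg/kg i.p., curcumin at 200 mg/kg i.p., and derivatives at 200 mg/kg. After 1 h, 0.1 mL of 1% carrageenan in saline was injected subplantar into the right hind paw. Paw volume was followed by plethysmometer for 3 h, and % inhibition was calculated as (Vc − Vt)/Vc × 100.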
# Staphylococcus aureus [9] = assay: Antimicrobial activity against Staphylococcus aureus ATCC 11632 assessed as diameter of inhibition zone at 20 uM after 24 hrs by Kirby -Baur disc diffusion method; type: functional; conditions: ATCC 11632, 24 h, read-out: DIZ; procedure, shortened: as §1
# Pseudomonas aeruginosa [10] = assay: Antimicrobial activity against Pseudomonas aeruginosa ATCC 15499 assessed as diameter of inhibition zone at 20 uM after 24 hrs by Kirby -Baur disc diffusion method; type: functional; conditions: ATCC 15499, 24 h, read-out: DIZ; procedure, shortened: as §1
# Pseudomonas aeruginosa [11] = assay: Antimicrobial activity against Pseudomonas aeruginosa ATCC 15499 assessed as diameter of inhibition zone at 80 uM after 24 hrs by Kirby -Baur disc diffusion method; type: functional; conditions: ATCC 15499, 24 h, read-out: DIZ; procedure, shortened: as §1
# Aspergillus flavus [12] = assay: Antifungal activity against Aspergillus flavus MTCC 1021 assessed as zone of inhibition at 40 uM after 48 hrs by disc diffusion method; type: functional
# Procedure, shortened: (§3)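 Spores from 4-day potato dextrose agar cultures, suspended in sterile water at 1.5 × 10⁵ CFU/mL. 0.2 mL was spread on potato dextrose agar. 5 mm filter-paper discs soaked with test compound were laid on the lawn. Incubation was 48 h at 28 °C, then the inhibition zone was measured in mm. Fluconazole was the positive control and acetone the negative control.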
# Aspergillus flavus [13] = assay: Antifungal activity against Aspergillus flavus MTCC 1021 assessed as zone of inhibition at 20 uM after 48 hrs by disc diffusion method; type: functional; procedure, shortened: as §3
# Escherichia coli [14] = assay: Antimicrobial activity against Escherichia coli ATCC 35218 after 24 hrs by broth micro serial dilution method; type: functional; conditions: ATCC 35218, 24 h; procedure, shortened: as §2
# Escherichia coli [15] = assay: Antimicrobial activity against Escherichia coli ATCC 35218 assessed as diameter of inhibition zone at 20 uM after 24 hrs by Kirby -Baur disc diffusion method; type: functional; conditions: ATCC 35218, 24 h, read-out: DIZ; procedure, shortened: as §1
# Escherichia coli [16] = assay: Antimicrobial activity against Escherichia coli ATCC 35218 assessed as diameter of inhibition zone at 40 uM after 24 hrs by Kirby -Baur disc diffusion method; type: functional; conditions: ATCC 35218, 24 h, read-out: DIZ; procedure, shortened: as §1
# Escherichia coli [17] = assay: Antimicrobial activity against Escherichia coli ATCC 35218 assessed as diameter of inhibition zone at 80 uM after 24 hrs by Kirby -Baur disc diffusion method; type: functional; conditions: ATCC 35218, 24 h, read-out: DIZ; procedure, shortened: as §1
# Salmonella typhi [18] = assay: Antimicrobial activity against Salmonella typhi ATCC 23564 after 24 hrs by broth micro serial dilution method; type: functional, Salmonella enterica subsp. enterica serovar Typhi; conditions: Salmonella enterica, ATCC 23564, 24 h
# Curvularia lunata [19] = assay: Antifungal activity against Curvularia lunata MTCC 581 assessed as zone of inhibition at 80 uM after 48 hrs by disc diffusion method; type: functional; conditions: MTCC 581, 48 h, read-out: IZ; procedure, shortened: as §3
# HepG2 = assay: Cytotoxicity against human HepG2 cells after 24 hrs by MTT assay; type: functional, cell-based
# Procedure, shortened: (§4)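 The MTT assay seeded 5 × 10⁴ cells per well and grew them 24 h in RPMI 1640 with compound at 2.5–200 µM. Medium without cells was the blank and adriamycin the positive control. MTT was added for 4 h at 37 °C, formazan was solubilised, and absorbance was read at 570 nm. IC50 is the concentration that cuts viability 50% against untreated cells.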
# Aspergillus flavus [20] = assay: Antifungal activity against Aspergillus flavus MTCC 1021 after 48 hrs; type: functional; conditions: MTCC 1021, 48 h
# Pseudomonas aeruginosa [21] = assay: Antimicrobial activity against Pseudomonas aeruginosa ATCC 15499 after 24 hrs by broth micro serial dilution method; type: functional; conditions: ATCC 15499, 24 h; procedure, shortened: as §2
# HCT-116 = assay: Cytotoxicity against human HCT116 cells after 24 hrs by MTT assay; type: functional, cell-based; procedure, shortened: as §4
# Curvularia lunata [22] = assay: Antifungal activity against Curvularia lunata MTCC 581 assessed as zone of inhibition at 40 uM after 48 hrs by disc diffusion method; type: functional; conditions: MTCC 581, 48 h, read-out: IZ; procedure, shortened: as §3
# Trichoderma viride [23] = assay: Antifungal activity against Trichoderma viride MTCC 1107 assessed as zone of inhibition at 20 uM after 48 hrs by disc diffusion method; type: functional; conditions: MTCC 1107, 48 h, read-out: IZ; procedure, shortened: as §3
# Staphylococcus aureus [24] = assay: Antimicrobial activity against Staphylococcus aureus ATCC 11632 after 24 hrs by broth micro serial dilution method; type: functional; conditions: ATCC 11632, 24 h; procedure, shortened: as §2
# Staphylococcus aureus [25] = assay: Antimicrobial activity against Staphylococcus aureus ATCC 11632 assessed as diameter of inhibition zone at 80 uM after 24 hrs by Kirby -Baur disc diffusion method; type: functional; conditions: ATCC 11632, 24 h, read-out: DIZ; procedure, shortened: as §1
# Bacillus cereus [26] = assay: Antimicrobial activity against Bacillus cereus MTCC 7350 assessed as diameter of inhibition zone at 40 uM after 24 hrs by Kirby -Baur disc diffusion method; type: functional; conditions: MTCC 7350, 24 h, read-out: DIZ; procedure, shortened: as §1
# Bacillus cereus [27] = assay: Antimicrobial activity against Bacillus cereus MTCC 7350 assessed as diameter of inhibition zone at 20 uM after 24 hrs by Kirby -Baur disc diffusion method; type: functional; conditions: MTCC 7350, 24 h, read-out: DIZ; procedure, shortened: as §1
# QG-56 = assay: Cytotoxicity against human QG56 cells after 24 hrs by MTT assay; type: functional, cell-based; procedure, shortened: as §4
# Salmonella typhi [28] = assay: Antimicrobial activity against Salmonella typhi ATCC 23564 assessed as diameter of inhibition zone at 20 uM after 24 hrs by Kirby -Baur disc diffusion method; type: functional, Salmonella enterica subsp. enterica serovar Typhi; conditions: Salmonella enterica, ATCC 23564, 24 h; read-out: DIZ
# Curvularia lunata [29] = assay: Antifungal activity against Curvularia lunata MTCC 581 assessed as zone of inhibition at 20 uM after 48 hrs by disc diffusion method; type: functional; conditions: MTCC 581, 48 h, read-out: IZ; procedure, shortened: as §3
# Aspergillus niger [30] = assay: Antifungal activity against Aspergillus niger MTCC 1108 assessed as zone of inhibition at 80 uM after 48 hrs by disc diffusion method; type: functional; conditions: MTCC 1108, 48 h, read-out: IZ; procedure, shortened: as §3
# Trichoderma viride [31] = assay: Antifungal activity against Trichoderma viride MTCC 1107 assessed as zone of inhibition at 40 uM after 48 hrs by disc diffusion method; type: functional; conditions: MTCC 1107, 48 h, read-out: IZ; procedure, shortened: as §3
# Aspergillus flavus [32] = assay: Antifungal activity against Aspergillus flavus MTCC 1021 assessed as zone of inhibition at 80 uM after 48 hrs by disc diffusion method; type: functional; conditions: MTCC 1021, 48 h, read-out: IZ; procedure, shortened: as §3
# Pseudomonas aeruginosa [33] = assay: Antimicrobial activity against Pseudomonas aeruginosa ATCC 15499 assessed as diameter of inhibition zone at 40 uM after 24 hrs by Kirby -Baur disc diffusion method; type: functional; conditions: ATCC 15499, 24 h, read-out: DIZ; procedure, shortened: as §1
# Trichoderma viride [34] = assay: Antifungal activity against Trichoderma viride MTCC 1107 assessed as zone of inhibition at 80 uM after 48 hrs by disc diffusion method; type: functional; conditions: MTCC 1107, 48 h, read-out: IZ; procedure, shortened: as §3
# HeLa = assay: Cytotoxicity against human HeLa cells after 24 hrs by MTT assay; type: functional, cell-based; procedure, shortened: as §4
# Aspergillus niger [35] = assay: Antifungal activity against Aspergillus niger MTCC 1108 assessed as zone of inhibition at 20 uM after 48 hrs by disc diffusion method; type: functional; procedure, shortened: as §3
# Aspergillus niger [36] = assay: Antifungal activity against Aspergillus niger MTCC 1108 assessed as zone of inhibition at 40 uM after 48 hrs by disc diffusion method; type: functional; procedure, shortened: as §3
structure (smiles),measurement,setting,value
COc1cc(/C=C/C(CC(/C=C/c2ccc(O)c(OC)c2)=N/c2ccc(S(=O)(=O)Nc3cc(C)on3)cc2)=N\c2ccc(S(=O)(=O)Nc3cc(C)on3)cc2)ccc1O,zone of inhibition at 80 µM,Bacillus cereus [1],21 mm
same,MIC,Curvularia lunata [2],40 µM
same,zone of inhibition at 80 µM,Salmonella typhi [3],29 mm
same,zone of inhibition at 40 µM,Salmonella typhi [4],26 mm
same,zone of inhibition at 40 µM,Staphylococcus aureus [5],21 mm
same,MIC,Trichoderma viride [6],40 µM
same,MIC,Bacillus cereus [7],40 µM
same,MIC,Aspergillus niger [8],> 80 µM
same,inhibition in vivo at 200 mg/kg,Mus musculus,8%
same,zone of inhibition at 20 µM,Staphylococcus aureus [9],17 mm
same,zone of inhibition at 20 µM,Pseudomonas aeruginosa [10],16 mm
same,zone of inhibition at 80 µM,Pseudomonas aeruginosa [11],26 mm
same,inhibition zone (IZ),Aspergillus flavus [12],inactive
same,inhibition zone (IZ),Aspergillus flavus [13],inactive
same,MIC,Escherichia coli [14],20 µM
same,zone of inhibition at 20 µM,Escherichia coli [15],18 mm
same,zone of inhibition at 40 µM,Escherichia coli [16],21 mm
same,zone of inhibition at 80 µM,Escherichia coli [17],23 mm
same,MIC,Salmonella typhi [18],40 µM
same,zone of inhibition at 80 µM,Curvularia lunata [19],11 mm
same,IC50,HepG2,100 µM
same,MIC,Aspergillus flavus [20],> 80 µM
same,MIC,Pseudomonas aeruginosa [21],40 µM
same,IC50,HCT-116,100 µM
same,zone of inhibition at 40 µM,Curvularia lunata [22],10 mm
same,zone of inhibition at 20 µM,Trichoderma viride [23],9 mm
same,MIC,Staphylococcus aureus [24],40 µM
same,zone of inhibition at 80 µM,Staphylococcus aureus [25],24 mm
same,zone of inhibition at 40 µM,Bacillus cereus [26],16 mm
same,zone of inhibition at 20 µM,Bacillus cereus [27],11 mm
same,IC50,QG-56,100 µM
same,zone of inhibition at 20 µM,Salmonella typhi [28],18 mm
same,zone of inhibition at 20 µM,Curvularia lunata [29],9 mm
same,zone of inhibition at 80 µM,Aspergillus niger [30],10 mm
same,zone of inhibition at 40 µM,Trichoderma viride [31],11 mm
same,zone of inhibition at 80 µM,Aspergillus flavus [32],9 mm
same,zone of inhibition at 40 µM,Pseudomonas aeruginosa [33],21 mm
same,zone of inhibition at 80 µM,Trichoderma viride [34],13 mm
same,IC50,HeLa,100 µM
same,inhibition zone (IZ),Aspergillus niger [35],inactive
same,inhibition zone (IZ),Aspergillus niger [36],inactive

# From ChEMBL document CHEMBL2384906, “Biological activity, design, synthesis and structure activity relationship of some novel derivatives of curcumin containing sulfonamides” (Eur J Med Chem, 2013)
